Measured values reported in ChEMBL document CHEMBL2380254, “Optimization of tocotrienols as antiproliferative and antimigratory leads” (Eur J Med Chem, 2013).

Key:
Format in all cases: functional
[1] = system: NCI-H23; assay: Growth inhibition of human NCI-H23 cells assessed as cell growth at 10 uM after 48 hrs by sulforhodamine B assay; settings: NCI-H23, 48 h, read-out: Activity
In short: (§1)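 Single-dose NCI-60 screen: adherent cells in RPMI 1640 with 5% FBS were exposed to 10 µM for 48 h at 37 °C after a 24 h preincubation. They were fixed in situ with cold TCA (10% final), stained with 0.4% SRB in 1% acetic acid, solubilized in 10 mM Tris base, and read at 515 nm. Percent growth was taken relative to time-zero and control plates.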

[2] = system: OVCAR-4; assay: Growth inhibition of human OVCAR4 cells after 48 hrs by sulforhodamine B assay; settings: OVCAR-4, 48 h
In short: (§2)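 NCI-60 panel cells grown in RPMI 1640 with 5% FBS and 2 mM L-glutamine, seeded at 5000–40,000 cells/well and preincubated 24 h. Five 10-fold dilutions (0.001–100 µM) from DMSO stocks were added for 48 h at 37 °C. Adherent cells were fixed with cold TCA (10% final) for 60 min at 4 °C, stained with 0.4% SRB, and read at 515 nm. GI50 was set where 100×(T−T0)/(C−T0)=50.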

[3] = system: UO-31; assay: Growth inhibition of human UO31 cells assessed as cell growth at 10 uM after 48 hrs by sulforhodamine B assay; settings: UO-31, 48 h, read-out: Activity
In short: (§3)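 Single-dose NCI-60 test at 10 µM. Cells were grown in RPMI 1640 with 5% FBS and 2 mM L-glutamine, preincubated 24 h, with T0 plates TCA-fixed. Exposure was 48 h at 37 °C, 5% CO2. Cells were fixed with cold TCA (final 10%, 4 °C, 60 min), stained with SRB and read at 515 nm. Percent growth was taken relative to T0 and untreated control; negative values denote cell kill.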

[4] = system: PC-3; assay: Growth inhibition of human PC3 cells assessed as cell growth at 10 uM after 48 hrs by sulforhodamine B assay; settings: PC-3, 48 h, read-out: Activity; in short: as §1
[5] = system: MOLT-4; assay: Growth inhibition of human MOLT4 cells assessed as cell growth at 10 uM after 48 hrs by sulforhodamine B assay; settings: MOLT-4, 48 h, read-out: Activity
In short: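 Single 10 µM dose applied to suspension cells in RPMI 1640 with 5% FBS and 2 mM L-glutamine for 48 h at 37 °C. Settled cells were fixed with 80% TCA (16% final), stained with SRB, and read at 515 nm. Percent growth was calculated against time-zero and untreated control optical densities.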

[6] = system: MDA-MB-468; assay: Growth inhibition of human MDA-MB-468 cells after 48 hrs by sulforhodamine B assay; settings: MDA-MB-468, 48 h; in short: as §2
[7] = system: SN12C; assay: Growth inhibition of human SN12C cells after 48 hrs by sulforhodamine B assay
In short: (§4)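 NCI-60 five-dose screen. Cells were grown in RPMI 1640 with 5% FBS and 2 mM L-glutamine, plated at 5000–40,000 cells/well and incubated 24 h before dosing, with T0 plates TCA-fixed. DMSO stocks were diluted to doses of […] and exposed 48 h at 37 °C, 5% CO2. Cells were fixed with cold TCA (final 10%, 60 min, 4 °C), stained with 0.4% SRB in 1% acetic acid for 10 min, solubilized in 10 mM trizma base and read at 515 nm. GI50 is where 100×(T−T0)/(C−T0)=50.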

[8] = Growth inhibition of human HCC2998 cells after 48 hrs by sulforhodamine B assay; settings: HCC 2998, 48 h
In short: (§5)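 NCI-60 screen: cells in RPMI 1640 with 5% FBS and 2 mM glutamine, 5000–40,000 cells/well, preincubated 24 h. Five concentrations (10-fold dilutions; 100 to 0.001 µM) applied for 48 h at 37 °C. TCA fixation, SRB stain, absorbance at 515 nm. Time-zero plates included; GI50 where 100×(T−T0)/(C−T0)=50.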

[9] = system: SF-539; assay: Growth inhibition of human SF539 cells assessed as cell growth at 10 uM after 48 hrs by sulforhodamine B assay; settings: SF-539, 48 h, read-out: Activity; in short: as §1
[10] = system: T47D; assay: Growth inhibition of human T47D cells after 48 hrs by sulforhodamine B assay; in short: as §4
[11] = system: SF-295; assay: Growth inhibition of human SF295 cells assessed as cell growth at 10 uM after 48 hrs by sulforhodamine B assay; settings: SF-295, 48 h, read-out: Activity; in short: as §1
[12] = system: K562; assay: Growth inhibition of human K562 cells assessed as cell growth at 10 uM after 48 hrs by sulforhodamine B assay; settings: K562, 48 h, read-out: Activity
In short: (§6)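 NCI-60 single-dose screen at 10 µM: cells in RPMI 1640 with 5% FBS, preincubated 24 h, then exposed 48 h at 37 °C. TCA fixation (16% final for suspension cells), SRB staining, absorbance 515 nm. Percent growth relative to time-zero and untreated control plates; negative values indicate cell kill.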

[13] = system: NCI-H322M; assay: Growth inhibition of human NCI-H322M cells assessed as cell growth at 10 uM after 48 hrs by sulforhodamine B assay; settings: read-out: Activity; in short: as §1
[14] = system: KM12; assay: Growth inhibition of human KM12 cells assessed as cell growth at 10 uM after 48 hrs by sulforhodamine B assay; settings: KM12, 48 h, read-out: Activity; in short: as §6
[15] = system: NCI-H522; assay: Growth inhibition of human NCI-H522 cells after 48 hrs by sulforhodamine B assay; settings: NCI-H522, 48 h; in short: as §2
[16] = system: NCI-H23; assay: Growth inhibition of human NCI-H23 cells after 48 hrs by sulforhodamine B assay; settings: NCI-H23, 48 h; in short: as §2
[17] = system: HOP-92; assay: Growth inhibition of human HOP92 cells after 48 hrs by sulforhodamine B assay; settings: HOP-92, 48 h; in short: as §5
[18] = system: NCI-H522; assay: Growth inhibition of human NCI-H522 cells assessed as cell growth at 10 uM after 48 hrs by sulforhodamine B assay; settings: NCI-H522, 48 h, read-out: Activity; in short: as §1
[19] = system: SN12C; assay: Growth inhibition of human SN12C cells assessed as cell growth at 10 uM after 48 hrs by sulforhodamine B assay; settings: read-out: Activity; in short: as §3
[20] = system: BT-549; assay: Growth inhibition of human BT549 cells after 48 hrs by sulforhodamine B assay; settings: BT-549, 48 h; in short: as §5
[21] = system: PC-3; assay: Growth inhibition of human PC3 cells after 48 hrs by sulforhodamine B assay; settings: PC-3, 48 h; in short: as §2
[22] = system: RXF 393; assay: Growth inhibition of human RXF393 cells after 48 hrs by sulforhodamine B assay; settings: RXF 393, 48 h; in short: as §2
[23] = system: LOX IMVI; assay: Growth inhibition of human LOXIMVI cells assessed as cell growth at 10 uM after 48 hrs by sulforhodamine B assay; settings: read-out: Activity; in short: as §6
[24] = system: DU-145; assay: Growth inhibition of human DU145 cells after 48 hrs by sulforhodamine B assay; settings: DU-145, 48 h; in short: as §5
[25] = Growth inhibition of human Hs 578T cells assessed as cell growth at 10 uM after 48 hrs by sulforhodamine B assay; settings: read-out: Activity; in short: as §6
[26] = system: NCI-H322M; assay: Growth inhibition of human NCI-H322M cells after 48 hrs by sulforhodamine B assay; in short: as §2

Structure (SMILES)	growth at 10 µM [1]	GI50 [2]	growth at 10 µM [3]	growth at 10 µM [4]	growth at 10 µM [5]	GI50 [6]	GI50 [7]	GI50 [8]	growth at 10 µM [9]	GI50 [10]	growth at 10 µM [11]	growth at 10 µM [12]	growth at 10 µM [13]	growth at 10 µM [14]	GI50 [15]	GI50 [16]	GI50 [17]	growth at 10 µM [18]	growth at 10 µM [19]	GI50 [20]	further results
CC(C)=CCC/C(C)=C/CC/C(C)=C/CC[C@]1(C)CCc2c3c(cc(C)c2O1)OCN(CCc1ccc(O)cc1)C3	27.2%	5.36 µM	52.1%	61.1%	-3.07%	1.55 µM	4.9 µM	1.71 µM	94.1%	6.06 µM	102%	3.51%	29.7%	-19.4%	5.32 µM	6.82 µM	4 µM	-50.5%	65.6%	7.06 µM	GI50 [21]: 5.07 µM; GI50 [22]: 3.34 µM; growth at 10 µM [23]: -93%; GI50 [24]: 5.75 µM; growth at 10 µM [25]: -6.12%; GI50 [26]: 6.2 µM
CC(C)=CCC/C(C)=C/CC/C(C)=C/CC[C@]1(C)CCc2c3c(cc(C)c2O1)OCN(CCCO)C3	51.9%	1.64 µM	59.4%	50.8%	-20.3%	1.56 µM	1.67 µM	1.74 µM	74.4%	2.01 µM	74%	-33.4%	-62.1%	-77.4%	1.79 µM	1.88 µM	1.46 µM	-72.9%	11.7%	2 µM	GI50 [21]: 1.63 µM; GI50 [22]: 1.2 µM; growth at 10 µM [23]: -89.8%; GI50 [24]: 1.9 µM; growth at 10 µM [25]: -11.8%; GI50 [26]: 1.87 µM
CC(C)=CCC/C(C)=C/CC/C(C)=C/CC[C@]1(C)CCc2c3c(c(C)c(C)c2O1)OCN(CCCCCO)C3	94.5%	5.68 µM	64.6%	71.8%	-24.8%	4.14 µM	5.56 µM	2.53 µM	106%	6.17 µM	92.7%	-55.4%	91%	29.3%	7.08 µM	6.67 µM	5.42 µM	84.8%	78.5%	7.34 µM	GI50 [21]: 5.71 µM; GI50 [22]: 1.94 µM; growth at 10 µM [23]: 40.2%; GI50 [24]: 6.28 µM; growth at 10 µM [25]: 97.3%; GI50 [26]: 6.35 µM
